# Measurements published in ChEMBL document CHEMBL3352407, “Griseorhodins D-F, neuroactive intermediates and end products of post-PKS tailoring modification in Griseorhodin biosynthesis” (J Nat Prod, 2014).
# The source made the active and inactive calls. The rule behind the calls is not given here.
# What was measured:
# [1] = tested on: DRG neuron; assay: Increase in Ca2+ uptake in mouse DRG neurons at 10 ug/ml by Fura-2 dye-based fluorescence microscopy in presence of KCl relative to control; format: functional
# Procedure, shortened: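 Mouse DRG cells plated in medium with additives and loaded with the Ca2+ dye Fura-2 AM. Compound applied at 10 μg/mL, then 25 mM KCl added. Ca2+ influx compared with control cells in the same well.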
# [2] = tested on: DRG neuron; assay: Induction of depolarization of mouse DRG neurons at 10 ug/ml by Fura-2 dye-based fluorescence microscopy; format: functional
# Procedure, shortened: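 Dorsal root ganglion cells were taken from mice, plated in medium with additives and loaded with Fura-2 AM. Intracellular Ca2+ was followed as the read-out while compound was applied at 10 μg/mL. This was followed by 25 mM KCl, with responses compared against control cells in the same well.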
Compound,Activity [1],Activity [2]
CC(=O)Cc1cc2c(c(O)c1C(=O)O)-c1cc3c(c(O)c1CC2)C(=O)c1c(O)cc(O)cc1[C@H]3[C@H]1c2cc(O)cc(O)c2C(=O)c2c1cc1c(c2O)CCc2cc(CC(C)=O)c(C(=O)O)c(O)c2-1 (stereo in doubt; 1b),Active,inactive
CC(=O)Cc1cc2c(c(O)c1C(=O)O)-c1cc3c(c(O)c1CC2)C(=O)c1c(O)cc(O)cc1[C@H]3[C@H]1c2cc(O)cc(O)c2C(=O)c2c1cc1c(c2O)CCc2cc(CC(C)=O)c(C(=O)O)c(O)c2-1 (stereo in doubt; 1a),Active,inactive
